We go through six molecules from publication PMC13201524 (Journal of structural biology, 2025).

One series concerns the target T1, mScn (Mus musculus, UniProt P11672).
T1 sequence (P11672 with tags, fused parts or gaps): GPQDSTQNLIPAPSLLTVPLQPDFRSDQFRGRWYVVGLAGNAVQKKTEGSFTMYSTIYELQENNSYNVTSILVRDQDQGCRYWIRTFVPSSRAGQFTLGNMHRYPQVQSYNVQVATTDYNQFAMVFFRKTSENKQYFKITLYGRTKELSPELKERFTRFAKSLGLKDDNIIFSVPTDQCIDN
The experiment in a line: 1H-15N Trosy HSQC NMR screening and titration on mScn. Format: binding. The settings on record: FDA-approved drugs library and Vanderbilt discovery library; peak shifts of mScn. The method, boiled down: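 15N-labelled mScn was expressed in E. coli BL21(DE3) as a 6His-GB1 fusion, and the GB1 tag was cleaved with HRV3C. Screening used pools of 12 compounds (1 μl each of 10 mM DMSO stock) with 20 μM mScn in 100 mM sodium phosphate pH 6.0, 5 vol% D2O and 2 vol% DMSO. Hits were re-tested singly, then titrated with 50 μM mScn (5 vol% DMSO) at protein:ligand ratios from 1:0 to 1:10.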

The conditions of series [1]: ref Gleiter and Mörike, 2002; Buter et al., 1999; cited from earlier work.
The conditions of series [2]: ref Gleiter and Mörike, 2002; Buter et al., 1999; cited from earlier work. The source holds these as a separate data set.
A further series has as its target hScn. The note with it: read-out: binding affinity; ref Goetz et al., 2002; Hohlbaum et al., 2018; cited from earlier work.
Series [3] in a line: Isothermal titration calorimetry. Type of series: binding. The method in brief:
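Monomeric hScn C87S (and mutants) was expressed in E. coli on M9 medium and purified by Ni-NTA and size exclusion. The protein sat in the cell and the test compound in the syringe, both in matched 100 mM sodium phosphate pH 6.0 with 2% DMSO. Runs were at 25°C and 750 rpm: a 0.4 μL first injection, then at least 19 injections of 2 μL spaced 150 s. A ligand-into-buffer reference titration was run.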
For orientation: In ITC the heat of successive injections is recorded.

Numbering of substitutions follows the chain as printed. Names may count otherwise. “Also recorded” adds a separate entry of the source. Read-outs that look alike come from different tables or passages of the source.

In the case of `CCOc1nc2cccc(C(=O)O)c2n1Cc1ccc(-c2ccccc2-c2nc(=O)o[nH]2)cc1` [azilsartan], at mScn, the “NMR screening / titration result in words” value is recorded as “identified hits”.
In the case of `CCOc1nc2cccc(C(=O)O)c2n1Cc1ccc(-c2ccccc2-c2nnn[nH]2)cc1` [candesartan], the plasma protein binding entry in series [1] is on record as “exceeding 99%”. The “NMR screening / titration result in words” value on mScn is “tightest binding; also recorded: medium to low affinity”. In series [2], the maximal plasma concentration result was “around 0.227 μM”.
Take `O=C(N[C@H]1COC(=O)[C@@H](NC(=O)c2cccc(O)c2O)COC(=O)[C@@H](NC(=O)c2cccc(O)c2O)COC1=O)c1cccc(O)c1O` [enterobactin]: the Kd on hScn is 0.41 ± 0.11 nM.
As for `CCCCC(=O)N(Cc1ccc(-c2ccccc2-c2nnn[nH]2)cc1)[C@H](C(=O)O)C(C)C` [valsartan], the “NMR screening / titration result in words” value on mScn is “identified hits”.

B1: Y138A: hScn_C87S point mutant, best performing loss of binding mutant (protein, UniProt P80188 21-198, looked up, variant C87S Y138A)
Neutrophil …: QDSTSDLIPAPPLSKVPLQQNFQDNQFQGKWYVVGLAGNAILREDKDPQKMYATIYELKEDKSYNVTSVLFRKKKCDYWIRTFVPGSQPGEFTLGNIKSYPGLTSYLVRVVSTNYNQHAMVFFKKVSQNREYFKITLAGRTKELTSELKENFIRFSKSLGLPENHIVFPVPIDQCIDG
B1: the “increase of KD (decrease in binding affinity) compared to wild type” value in series [3] (ITC, candesartan) is on record as “fivefold”.

B2: T54R: hScn_C87S point mutant, best performing gain of binding mutant (protein, UniProt P80188 21-198, looked up, variant C87S T54R)
Neutrophil …: B1 Neutrophil … with T54R, A138Y
B2: the Kd in series [3] (read-out: ITC KD1, first binding event, value in nM) came out at 115 nM; in series [3] (read-out: ITC- KD2, second binding event) it was 3500 nM.
